Read-outs that look alike come from different tables or passages of the source. Marks after values point to notes of the source that are not given here.
How the values were obtained:
[1] = weight used: Weight, cited from earlier work
[2] = Population-based PK model; type: in vivo, human
Outline: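 Matched case-control: overweight/obese children (≥85th percentile, CDC charts) vs normal-weight controls matched on age (±1 y), SCr (±0.4 mg/dL), nephrotoxic co-medication and ICU stay; 389 serum levels, mostly drawn after third dose, with full dosing history. One-compartment first-order model, FOCE with interaction; age and SCr on CL; weight on Vd, weight^0.75 on CL; MAP Bayesian POSTHOC individual estimates; 1000-replicate bootstrap 95% CIs.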

[3] = cited from earlier work
[4] = 18 overweight children, age 5, 0.5–18 y
[5] = bootstrap analysis of 1000 replicates
[6] = obese and overweight children compared with those with normal weight
[7] = overweight/obese cases versus normal-weight controls, 87 matched pairs
[8] = 4 normal-weight adults (Weight <115% IW), 25–30 y, weight used: Weight, SD
[9] = 6 morbidly obese adults (Weight >190% IW), 27–37 y, weight used: Weight, SD
[10] = 6 morbidly obese adults, 27–37 y, weight used: IW, SD
[11] = 24 morbidly obese adults (Weight >190% IW), 41 (7) y, weight used: Weight, SD
[12] = 24 morbidly obese adults, weight used: IW, SD
[13] = 24 normal-weight adults, weight used: IW, SD

## CN[C@H](CC(C)C)C(=O)N[C@H]1C(=O)N[C@@H](CC(N)=O)C(=O)N[C@H]2C(=O)N[C@H]3C(=O)N[C@H](C(=O)N[C@H](C(=O)O)c4cc(O)cc(O)c4-c4cc3ccc4O)[C@H](O)c3ccc(c(Cl)c3)Oc3cc2cc(c3O[C@@H]2O[C@H](CO)[C@@H](O)[C@H](O)[C@H]2O[C@H]2C[C@](C)(N)[C@H](O)[C@H](C)O2)Oc2ccc(cc2Cl)[C@H]1O [vancomycin]
[1]; 13 underweight children
  Clearance, Mean (SD) or Median (Range): 0.18 (0.09) L/kg/h
  Vd, Mean (SD) or Median (Range): 0.97 (0.54) L/kg
[1]; [4]
  Clearance, Mean (SD) or Median (Range): 0.16 (0.05) L/kg/h
  Vd, Mean (SD) or Median (Range): 0.81 (0.37) L/kg
[1]; 31 normal-weight children
  Clearance, Mean (SD) or Median (Range): 0.2 (0.08) L/kg/h
  Vd, Mean (SD) or Median (Range): 1 (0.35) L/kg
[2]; [5]
  θ1, Median Bootstrap Estimate (95% CI): 0.572 (0.514–0.632)
  θ2, Median Bootstrap Estimate (95% CI): 0.285 (0.268–0.304)
  θ3, Median Bootstrap Estimate (95% CI): 0.291 (0.165–0.395)
  θ4, Median Bootstrap Estimate (95% CI): 0.742 (0.194–1.263)
[2]; final population PK model, 174 participants, 389 concentrations
  θ1, population estimate: Vd (L) = θ1 × Weight (kg): 0.574
[2]; [6]
  decrease of weight-adjusted CL: 10.8%
  decrease of weight-adjusted Vd: 2.2%
[2]; [7]
  mean CL, based on weight, for cases lower than controls by: 0.233 mL/min/kg
  mean Vd, based on weight, for cases lower than controls by: 0.012 L/kg
[3]; [8]
  Clearance, Mean (SD) or Median (Range): 0.065 (0.004) L/kg/h
  Vd, Mean (SD) or Median (Range): 0.39 (0.06) L/kg
[3]; [9]
  Clearance, Mean (SD) or Median (Range): 0.066 (0.01) L/kg/h
  Vd, Mean (SD) or Median (Range): 0.26 (0.03) L/kg
[3]; [10]
  Clearance, Mean (SD) or Median (Range): 0.174 (0.04) L/kg/h
  Vd, Mean (SD) or Median (Range): 0.68 (0.07) L/kg
[3]; [11]
  Clearance, Mean (SD) or Median (Range): 0.072 (0.012) L/kg/h
  Vd, Mean (SD) or Median (Range): 0.32 (0.05) L/kg
[3]; [12]
  Clearance, Mean (SD) or Median (Range): 0.186 (0.042) L/kg/h
  Vd, Mean (SD) or Median (Range): 0.83 (0.08) L/kg
[3]; [13]
  Clearance, Mean (SD) or Median (Range): 0.06 (0.024) L/kg/h
  Vd, Mean (SD) or Median (Range): 0.64 (0.26) L/kg
[3]; 37 underweight adults (Weight <80% IW), weight used: IW, 95% CI 0.55–0.68
  Vd, Mean (SD) or Median (Range): 0.62 (0.55–0.68 ^‡) L/kg
[3]; 107 obese adults (Weight >120% LBM), weight used: Weight, range of means
  Clearance, Mean (SD) or Median (Range): 0.0366–0.051 ^† L/kg/h
[3]; 108 obese adults (Weight >130% IW), weight used: IW, 95% CI 0.82–0.97
  Vd, Mean (SD) or Median (Range): 0.89 (0.82–0.97 ^‡) L/kg
[3]; 108 obese adults (Weight >130% IW), weight used: Weight, 95% CI 0.52–0.59
  Vd, Mean (SD) or Median (Range): 0.56 (0.52–0.59 ^‡) L/kg
